For test [1], the system named is Rattus norvegicus. Kind of test: Effect of compound on gain in body weight in 4th group of normal chow-fed male rats after a dose of 10 mg/kg/day. It counts as functional. The essentials:
(§1)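 Male Sprague–Dawley CD rats (60–80 g) on standard chow under a reversed 12 h light/dark cycle. Compound was suspended in 1.3% Tween 80/0.25% CMC and given as a single daily oral gavage dose for 4 days. Rats were fasted overnight and killed 24 h after the last dose. Serum ALT, AST, ALKP and LDH were read on a clinical analyzer. Weight gain was start versus end weight. Mean ± SEM, n = 6.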

Test [2] relates to Rattus norvegicus. Kind of test: Effect of compound on gain in body weight in 1st group of normal chow-fed male rats after a dose of 1 mg/kg/day. It counts as functional. The essentials: as §1
Test [3] has as its system Rattus norvegicus. Briefly: Effect of compound on triglyceride levels in 7th group of normal chow-fed male rats after a dose of 100 mg/kg/day. It counts as functional, organism-based. The essentials: (§2)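 Male Sprague–Dawley CD rats (60–80 g) on Purina 5001 chow with a reverse 12 h light/dark cycle. Dosed once daily by oral gavage for 4 days, suspended in 1.3% Tween 80 / 0.25% CMC. Fasted overnight and bled 24 h after the last dose. Serum TC and glycerol-blanked TG measured enzymatically; VLDL-C by FPLC fractionation with cholesterol assay. n=6, mean ± SEM.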

Test [4] relates to Rattus norvegicus. Briefly: Effect of compound on serum high-density lipoprotein cholesterol concentration in chow-fed male rats at a dose of 0 mg/kg/day. It counts as functional, organism-based. The essentials:
(§3)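 Separate dose-response study in male Sprague–Dawley CD rats, 60–80 g, on chow. Oral gavage once daily for 4 days in 1.3% Tween 80 / 0.25% CMC; fasted overnight, bled 24 h after last dose. Apo-A1 by ELISA with rabbit anti-rat primary, alkaline phosphatase-conjugated anti-rabbit IgG and p-nitrophenyl phosphate substrate. HDL-C by FPLC fractionation. Mean ± SEM, six per group.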

The test system of test [5] is Rattus norvegicus. Kind of test: Effect of compound on serum high-density lipoprotein cholesterol concentration in chow-fed male rats at a dose of 10 mg/kg/day. It counts as functional, organism-based. The essentials:
as §3

In test [6] the test system is Rattus norvegicus. Briefly: Effect of compound on liver weight in 7th group of normal chow-fed male rats after a dose of 100 mg/kg/day. It counts as functional. The essentials:
(§4)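 Male Sprague–Dawley CD rats, 60–80 g, on chow with a reverse 12 h light/dark cycle. Given one oral gavage dose daily for 4 days, suspended in 1.3% Tween 80/0.25% CMC. Fasted overnight and sacrificed 24 h after the last dose for blood and liver. Serum liver enzymes read on a clinical analyzer. Six per group, mean ± SEM.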

Test [7] concerns Rattus norvegicus. Kind of test: Effect of compound on serum high-density lipoprotein cholesterol concentration in chow-fed male rats at a dose of 50 mg/kg/day. It counts as functional, organism-based. The essentials: as §3
In the next test the test system is Mesocricetus auratus. Briefly: Effect of compound on gain in body weight in 1st group of cholesterol-fed male hamsters at 3 mg/kg/day after 14 days of treatment.
Test [8] has as its system Cricetinae gen. sp. Briefly: Effect of compound on thyroxine levels in 1st group of cholesterol-fed male hamsters at 3 mg/kg/day after 14 days of treatment. The settings on record: Mesocricetus auratus.
Test [9] relates to Cricetinae gen. sp. Kind of test: Effect of compound on low-density lipoprotein cholesterol levels in 3rd group of cholesterol-fed male hamsters at 30 mg/kg/day after 14 days of treatment. The settings on record: Mesocricetus auratus.
The test system of test [10] is Rattus norvegicus. Briefly: Effect of compound on relative liver weight in 4th group of normal chow-fed male rats after a dose of 10 mg/kg/day. It counts as functional. The essentials: (§5)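 Chow-fed male Sprague–Dawley CD rats, 60–80 g, dosed by oral gavage once daily for 4 days in 1.3% Tween 80/0.25% CMC. Fasted overnight and sacrificed 24 h after the last dose. Liver weight expressed as % of body weight at termination. Six per group, mean ± SEM.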

For test [11], the system named is Rattus norvegicus. Kind of test: Effect of compound on very low-density lipoprotein cholesterol levels in 7th group of normal chow-fed male rats after a dose of 100 mg/kg/day. The format is functional, organism-based. The essentials: as §2
Test [12] concerns Cricetinae gen. sp. Briefly: Effect of compound on total plasma cholesterol levels in 1st group of cholesterol-fed male hamsters at 3 mg/kg/day after 14 days of treatment. The following applies: Mesocricetus auratus.
Test [13] relates to Rattus norvegicus. Briefly: Percent change in low-density lipoprotein cholesterol following oral administration of compound in normal chow-fed rats at 100 mg/kg/day for 4 days. It counts as functional. The essentials:
(§6)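 Chow-fed male Sprague–Dawley CD rats, 60–80 g, gavaged 100 mg/kg/day for 4 days in 1.3% Tween 80/0.25% CMC. Fasted overnight, bled 24 h after the last dose. Total cholesterol and glycerol-blanked triglycerides read enzymatically; lipoproteins by FPLC with cholesterol per fraction. % change versus control; six per group, p < 0.05.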

Test [14] can be described thus: Effect on serum lipids in 2nd group of normal chow-fed male rats after a dose of 2 mg/kg/day was evaluated as ratio of total plasma cholesterol levels to high-density lipoprotein cholesterol levels. The format is functional. The essentials: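 Male Sprague–Dawley CD rats, 60–80 g, chow-fed, dosed by oral gavage daily for 4 days in 1.3% Tween 80/0.25% CMC. Fasted overnight, bled 24 h after the last dose. Serum total cholesterol by enzymatic reagent; HDL-C from cholesterol in FPLC fractions; TPC/HDL-C ratio calculated. Six per group, mean ± SEM.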

In test [15] the test system is Rattus norvegicus. Kind of test: Effect of compound on relative liver weight in 2nd group of normal chow-fed male rats after a dose of 2 mg/kg/day. The format is functional. The essentials:
as §5

Test [16] deals with Rattus norvegicus. Kind of test: Effect of compound on low-density lipoprotein cholesterol levels in 1st group of normal chow-fed male rats after a dose of 1 mg/kg/day. It counts as functional, organism-based. The essentials: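 Male Sprague–Dawley CD rats, 60–80 g, on standard chow with reverse 12 h light/dark cycle. One oral gavage dose daily for 4 days, suspended in 1.3% Tween 80 and 0.25% CMC. Fasted overnight; sacrificed 24 h after the last dose. Serum TC on clinical analyzer, lipoproteins by FPLC with cholesterol per fraction, T4 on analyzer. Mean ± SEM, six rats per group.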

The subject of test [17] is Rattus norvegicus. Kind of test: Effect of compound on relative liver weight in 5th group of normal chow-fed male rats after a dose of 20 mg/kg/day. The format is functional. The essentials: as §5
For test [18], the system named is Cricetinae gen. sp. Briefly: Effect of compound on very low-density lipoprotein cholesterol levels in 3rd group of cholesterol-fed male hamsters at 30 mg/kg/day after 14 days of treatment. The following applies: Mesocricetus auratus.
In test [19] the test system is Rattus norvegicus. Briefly: Effect of compound on lactic dehydrogenase (LDH) levels in 6th group of normal chow-fed male rats after a dose of 50 mg/kg/day. The format is functional, organism-based. The essentials: as §4
Test [20] concerns Rattus norvegicus. Briefly: Effect of compound on liver weight in 3rd group of normal chow-fed male rats after a dose of 5 mg/kg/day. The format is functional. The essentials:
as §4

Test [21] concerns Rattus norvegicus. Kind of test: Percent change in triglycerides following oral administration of compound in normal chow-fed rats at 100 mg/kg/day for 4 days. The format is functional. The essentials: as §6
For test [22], the system named is Rattus norvegicus. Kind of test: Effect of compound on alkaline phosphatase (ALKP) levels in 4th group of normal chow-fed male rats after a dose of 10 mg/kg/day. The format is functional, organism-based. The essentials:
as §1

The subject of test [23] is Rattus norvegicus. Briefly: Effect of compound on aspartate aminotransferase (AST) levels in 4th group of normal chow-fed male rats after a dose of 10 mg/kg/day. The format is functional, organism-based. The essentials:
as §1

Turning to `CCN1CC(=O)N(c2cc(Cl)ccc2C)C1=S`, the Body weight in the test on Rattus norvegicus [1] is listed as 33.2 g; with Rattus norvegicus [2], 26.3 g; with Mesocricetus auratus it was 10.2 g. Besides, the Serum level stood at 12 mg/dL in the test with Rattus norvegicus [3]; 51.9 mg/dL in the test on Rattus norvegicus [4]; 73.1 mg/dL in the test with Rattus norvegicus [5]; 87.3 mg/dL in the test with Rattus norvegicus [7]; 5.8 µg/dL in the test on Cricetinae gen. sp. [8]; 125 mg/dL in the test with Cricetinae gen. sp. [9]. Also, the Serum level in the test with Rattus norvegicus [11] was 5.7 mg/dL; with Cricetinae gen. sp. [12], 429 mg/dL; in the test with Rattus norvegicus [16], 5.7 mg/dL; with Cricetinae gen. sp. [18], 91 mg/dL. In addition, the Liver weight in the test with Rattus norvegicus [6] was determined as 7.8 g; in the test on Rattus norvegicus [20], 7.2 g. Also, the Relative liver weight worked out at 4.3% with Rattus norvegicus [10], 3.9% in the test with Rattus norvegicus [15] and 4.3% with Rattus norvegicus [17]. The Change with Rattus norvegicus [13] is on record as 9.6%; with Rattus norvegicus [21], -23.1%. The Ratio in test [14] is 1.37. Also, the Level in the test on Rattus norvegicus [19] worked out at 815 U l-1; with Rattus norvegicus [22] it was 327 U l-1; in the test with Rattus norvegicus [23], 182 U l-1.

The record behind these values is ChEMBL document CHEMBL1148398, “Design, synthesis, and biological evaluation of thio-containing compounds with serum HDL-cholesterol-elevating properties” (2004).
